Laboratory results: ChEMBL document CHEMBL3272112, “Cycloalkanones. 8. Hypocholesterolemic activity of long-chain ketones related to pentadecanone” (J Med Chem, 1976)

Key:
Rattus norvegicus [1] = assay: Hypocholesterolemic activity in Sprague-Dawley rat assessed as serum cholesterol level at 10 mg/kg/day, po administered via intubation measured on day 4 by Liebermann-Burchard method relative to control; format: functional
Outline: (§1)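 Male Sprague-Dawley rats given compound homogenized in 1% CMC once daily at 11:00 a.m. by oral intubation needle (0.2 cc), doses calculated on weekly body weights; tail-vein blood drawn 24 h after last dose; nonhemolyzed serum (30 μ) assayed by modified Liebermann-Burchard method; N = 8; % of control, mean ± SD; Student's t test.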

Rattus norvegicus [2] = assay: Hypocholesterolemic activity in Sprague-Dawley rat assessed as serum cholesterol level at 10 mg/kg/day, po administered via intubation measured on day 10 by Liebermann-Burchard method relative to control; format: functional; outline: as §1
Rattus norvegicus [3] = assay: Toxicity in Sprague-Dawley rat assessed as increase in body weight at 10 mg/kg/day measured on day 10 (reference value: 160 +/- 13%); format: organism-based; details: in vivo
Rattus norvegicus [4] = assay: Hypocholesterolemic activity in Sprague-Dawley rat assessed as serum cholesterol level at 50 mg/kg/day, po administered via intubation measured on day 4 by Liebermann-Burchard method relative to control; format: functional; outline: as §1
Rattus norvegicus [5] = assay: Hypocholesterolemic activity in Sprague-Dawley rat assessed as serum cholesterol level at 5 mg/kg/day, po administered via intubation measured on day 10 by Liebermann-Burchard method relative to control; format: functional; outline: as §1
Rattus norvegicus [6] = assay: Toxicity in Sprague-Dawley rat assessed as increase in body weight at 50 mg/kg/day administered for 16 days measured on day 16 post last dose (reference value: 195 +/- 16%); format: organism-based; details: in vivo, 384 h
Rattus norvegicus [7] = assay: Toxicity in Sprague-Dawley rat assessed as food intake at 50 mg/kg/day measured after 1 week (reference value: 20.9 +/- 4.9 g/day); format: organism-based; details: in vivo, 168 h
Rattus norvegicus [8] = assay: Toxicity in Sprague-Dawley rat assessed as food intake at 1 mg/kg/day measured after 2 weeks (reference value: 24.8 +/- 1.1 g/day); format: organism-based; details: in vivo, 336 h
Rattus norvegicus [9] = assay: Toxicity in Sprague-Dawley rat assessed as food intake at 20 mg/kg/day measured after 2 weeks (reference value: 24.8 +/- 1.1 g/day); format: organism-based; details: in vivo, 336 h
Rattus norvegicus [10] = assay: Toxicity in Sprague-Dawley rat assessed as change in kidney weight at 10 mg/kg/day administered for 16 days measured on day 16 post last dose relative to total body weight (reference value: 0.91 +/- 0.10%); format: organism-based; details: in vivo, 384 h
Rattus norvegicus [11] = assay: Toxicity in Sprague-Dawley rat assessed as change in heart weight at 10 mg/kg/day administered for 16 days measured on day 16 post last dose relative to total body weight (reference value: 0.39 +/- 0.04%); format: organism-based; details: in vivo, 384 h
Rattus norvegicus [12] = assay: Toxicity in Sprague-Dawley rat assessed as increase in epididymis and vas deferens weight at 10 mg/kg/day administered for 16 days measured on day 16 post last dose relative to total body weight (reference value: 0.22 +/- 0.04%); format: organism-based; details: in vivo, 384 h
Rattus norvegicus [13] = assay: Toxicity in Sprague-Dawley rat assessed as increase in testes weight at 10 mg/kg/day administered for 16 days measured on day 16 post last dose relative to total body weight (reference value: 1.09 +/- 0.01%); format: organism-based, Testis; details: in vivo, 384 h
Rattus norvegicus [14] = assay: Toxicity in Sprague-Dawley rat assessed as increase in vesicular gland weight at 10 mg/kg/day administered for 16 days measured on day 16 post last dose relative to total body weight (reference value: 0.118 +/- 0.062%); format: organism-based; details: in vivo, 384 h
Rattus norvegicus [15] = assay: Toxicity in Sprague-Dawley rat assessed as effect on DNA level in liver at 10 mg/kg/day measured after 16 days (reference value: 100 +/- 2%); format: organism-based; details: in vivo, 384 h
Rattus norvegicus [16] = assay: Toxicity in Sprague-Dawley rat assessed as effect on RNA level in liver at 10 mg/kg/day measured after 16 days (reference value: 100 +/- 6%); format: organism-based; details: in vivo, 384 h
Rattus norvegicus [17] = assay: Toxicity in Sprague-Dawley rat assessed as effect on protein level in liver at 10 mg/kg/day measured after 16 days (reference value: 100 +/- 5%); format: organism-based; details: in vivo, 384 h
Rattus norvegicus [18] = assay: Effect on serum triglyceride level in Sprague-Dawley rat at 10 mg/kg/day measured on day 16 (reference value: 100 +/- 21%); format: functional
Rattus norvegicus [19] = species: Rattus norvegicus; assay: Disruption of rat liver cell membrane assessed as unlysed cells at 5 mg per gram of tissue measured at 15 mins (reference value: 91 +/- 6%); format: functional
Outline: (§2)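 Rat liver 10% homogenate in 0.25 M sucrose + 0.001 M EDTA, pH 7.2, incubated at 37°C with Hanke's buffer pH 7.2 and drug suspended in 1% CMC (dose as mg drug per g wet liver); turbidity read as absorbance at 660 nm over 0–4 hr, falling absorbance taken as lysis; expressed as % unlysed cells; vehicle 1% CMC control.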

Rattus norvegicus [20] = species: Rattus norvegicus; assay: Disruption of rat liver cell membrane assessed as unlysed cells at 25 mg per gram of tissue measured at 30 mins (reference value: 93 +/- 7%); format: functional; outline: as §2
Rattus norvegicus [21] = species: Rattus norvegicus; assay: Disruption of rat liver cell membrane assessed as unlysed cells at 5 mg per gram of tissue measured at 1 hr (reference value: 90 +/- 4%); format: functional; outline: as §2
Rattus norvegicus [22] = species: Rattus norvegicus; assay: Disruption of rat liver cell membrane assessed as unlysed cells at 5 mg per gram of tissue measured at 2 hrs (reference value: 77 +/- 8%); format: functional; outline: as §2
Rattus norvegicus [23] = species: Rattus norvegicus; assay: Disruption of rat liver cell membrane assessed as unlysed cells at 10 mg per gram of tissue measured at 4 hrs (reference value: 17 +/- 4%); format: functional; outline: as §2
Rattus norvegicus [24] = species: Rattus norvegicus; assay: Disruption of rat liver lysosomal membrane assessed as free acid phosphatase activity at 25 mg per gram of tissue measured after 1 hr (reference value: 100 +/- 16%); format: functional, tissue-based
Outline: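 10% rat liver homogenate incubated with Hanke's buffer pH 7.2 and drug suspension in 1% CMC in a shaker at 37°C; aliquot removed after 1 hr and percent free (unbound) acid phosphatase activity determined as an index of lysosomal membrane rupture.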

Rattus norvegicus [25] = assay: Toxicity in Sprague-Dawley rat assessed as atrophy of epididymis at 10 mg/kg/day administered for 16 days measured on day 16 post last dose; format: organism-based; details: in vivo, 384 h
Rattus norvegicus [26] = assay: Toxicity in Sprague-Dawley rat assessed as atrophy of vas deferens at 10 mg/kg/day administered for 16 days measured on day 16 post last dose; format: organism-based; details: in vivo, 384 h
Rattus norvegicus [27] = assay: Toxicity in Sprague-Dawley rat assessed as atrophy of testis at 10 mg/kg/day administered for 16 days measured on day 16 post last dose; format: organism-based; details: in vivo, 384 h
Rattus norvegicus [28] = assay: Uterotrophic activity in ovariectomized weaned Sprague-Dawley rat assessed as uterine weight at 10 mg/kg/day measured after 3 days (reference value: 100 +/- 15%); format: ADME, organism-based, Uterus; details: in vivo, 72 h
Outline: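 Weaned rats were ovariectomized and left untreated for 3 days. They were then dosed for 3 days with 17-ethinylestradiol 10 µg/kg/day or test compound 10 mg/kg/day, with 1% CMC as the vehicle control. Rats were then killed and the uterus removed, trimmed and weighed. Results are % of control uterine weight, mean ± SD; N = 7; Student's t test.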

Rattus norvegicus [29] = assay: Toxicity in Sprague-Dawley rat assessed as estrogenic activity at 10 mg/kg/day; format: organism-based; details: in vivo
Outline: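 Weaned rats ovariectomized, left 3 days, then given 10 mg/kg/day test compound (or 10 μg/kg/day 17-ethinylestradiol as reference) for 3 days; killed, uterus removed, trimmed and weighed; expressed as % uterine weight of 1% CMC control, mean ± SD; Student's t test.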

## CCCCCCCCCCCCCCC(C)=O
Rattus norvegicus [1]
  Activity: 79%
Rattus norvegicus [2]
  Activity: 72%
Rattus norvegicus [3]
  Activity: 145%
Rattus norvegicus [4]
  Activity: 75%
Rattus norvegicus [5]
  Activity: 78%
Rattus norvegicus [6]
  Activity: 226%
Rattus norvegicus [7]
  Activity: 22.5 g/day
Rattus norvegicus [8]
  Activity: 26.6 g/day
Rattus norvegicus [9]
  Activity: 24.2 g/day
Rattus norvegicus [10]
  Activity: 0.86%
Rattus norvegicus [11]
  Activity: 0.39%
Rattus norvegicus [12]
  Activity: 0.24%
Rattus norvegicus [13]
  Activity: 1.13%
Rattus norvegicus [14]
  Activity: 0.121%
Rattus norvegicus [15]
  Activity: 114%
Rattus norvegicus [16]
  Activity: 111%
Rattus norvegicus [17]
  Activity: 107%
Rattus norvegicus [18]
  Activity: 120%
Rattus norvegicus [19]
  Activity: 95%
Rattus norvegicus [20]
  Activity: 96%
Rattus norvegicus [21]
  Activity: 91%
Rattus norvegicus [22]
  Activity: 83%
Rattus norvegicus [23]
  Activity: 19%
Rattus norvegicus [24]
  Activity: 116%
Rattus norvegicus [25]
  Activity: Non-toxic
Rattus norvegicus [26]
  Activity: Non-toxic
Rattus norvegicus [27]
  Activity: Non-toxic
Rattus norvegicus [28]
  Activity: 64%
Rattus norvegicus [29]
  Activity: Non-toxic
